What is called inhibition is the drop in the measured response relative to a control, in per cent.

In all, about 330,000 compounds went through this assay and about 2,400 (0.73%) were called active. Shown is part of a subset that was picked to be rich in actives. A number with no mark means an inactive call. How the source made its calls: active means inhibition of at least 40% at 20 µM; inactive means the rest.

Apoptotic protease-activating factor 1 (Homo sapiens), sequence (O14727 whole entry, looked up): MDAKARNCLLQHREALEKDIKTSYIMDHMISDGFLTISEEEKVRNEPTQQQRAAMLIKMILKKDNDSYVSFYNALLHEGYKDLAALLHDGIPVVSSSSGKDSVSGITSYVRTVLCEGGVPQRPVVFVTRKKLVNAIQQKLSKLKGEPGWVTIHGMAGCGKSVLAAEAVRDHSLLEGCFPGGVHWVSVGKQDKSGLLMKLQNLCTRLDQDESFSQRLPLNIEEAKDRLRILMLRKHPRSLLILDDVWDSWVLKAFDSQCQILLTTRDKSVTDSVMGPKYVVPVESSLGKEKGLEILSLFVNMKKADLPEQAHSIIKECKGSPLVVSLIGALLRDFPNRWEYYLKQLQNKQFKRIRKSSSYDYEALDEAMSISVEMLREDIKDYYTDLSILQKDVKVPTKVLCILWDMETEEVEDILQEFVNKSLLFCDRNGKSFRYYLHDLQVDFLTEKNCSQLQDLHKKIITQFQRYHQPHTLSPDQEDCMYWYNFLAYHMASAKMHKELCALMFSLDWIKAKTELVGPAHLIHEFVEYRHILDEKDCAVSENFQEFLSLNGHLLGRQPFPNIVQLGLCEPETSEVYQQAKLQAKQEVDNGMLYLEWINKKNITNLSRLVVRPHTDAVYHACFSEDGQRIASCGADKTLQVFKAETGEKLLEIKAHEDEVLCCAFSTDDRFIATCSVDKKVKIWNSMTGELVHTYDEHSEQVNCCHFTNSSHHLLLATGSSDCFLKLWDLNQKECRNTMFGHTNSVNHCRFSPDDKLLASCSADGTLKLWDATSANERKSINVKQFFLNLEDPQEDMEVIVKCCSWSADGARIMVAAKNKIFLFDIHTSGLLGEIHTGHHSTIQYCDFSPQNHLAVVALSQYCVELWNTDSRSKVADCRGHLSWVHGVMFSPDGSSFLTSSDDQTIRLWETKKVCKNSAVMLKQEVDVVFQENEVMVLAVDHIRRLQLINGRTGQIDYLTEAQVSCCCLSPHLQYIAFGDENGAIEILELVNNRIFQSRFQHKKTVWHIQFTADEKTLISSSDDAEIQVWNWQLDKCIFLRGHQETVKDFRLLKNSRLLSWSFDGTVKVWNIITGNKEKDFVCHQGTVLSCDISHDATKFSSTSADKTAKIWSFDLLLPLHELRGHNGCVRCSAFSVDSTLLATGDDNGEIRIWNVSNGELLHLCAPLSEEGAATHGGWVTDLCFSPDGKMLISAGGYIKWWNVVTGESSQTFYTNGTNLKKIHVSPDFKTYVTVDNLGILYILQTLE

The target of this experiment is Apoptotic protease-activating factor 1 (Homo sapiens) (UniProt O14727). Nature of the experiment: blockers of Apaf-1-driven caspase-3 activation – biochemical, DEVD-Rh110 fluorescence, uHTS, primary screen (AID 489030).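 Further: plate controls were DMSO wells for no effect and DEVD-CHO caspase inhibitor wells for full effect.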 As to conditions: reconstituted apoptosome caspase-3 activity, at 20 µM, active compounds read high. An outline of the steps:
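Material: cell-free apoptosome with Apaf-1, procaspase-3 and caspase-9; Buffer or medium: Hepes pH 7.5 with detergent and BSA; Reagent: cytochrome c trigger plus (Z-DEVD)2-Rh110 caspase-3 substrate; Times: compound with Apaf-1, dATP, procaspase-3 30 min, then 50 min reaction, room temperature; Technique: Rh110 fluorescence intensity.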
Take `CC(C)OCCCNC(=O)CN1C(=O)/C(=C/c2ccccc2F)Oc2ccccc21`: the inhibition was 11%. With `NC(N)=N/N=C/c1ccc(OCc2ccc(Cl)cc2Cl)cc1`, the inhibition is 65.5% (active). `CN1C(=O)/C(=C/c2ccco2)SC1=Nc1cccc(C(=O)O)c1`: the inhibition was 20%. The same measure for `COc1cccc(S(=O)(=O)NCc2ccc(C(=O)NCc3ccccn3)cc2)c1`: 4.94%; for `Cc1ccc(-c2ccc(/C=N/NC(=O)CN3CCOCC3)o2)cc1[N+](=O)[O-]`: 73.9% (active); for `O=C(NCCCn1ccnc1)c1cc2c(s1)CCCC2`: 11.9%. The figure for `CC1COc2ccccc2N1S(=O)(=O)c1ccccc1` (stereo unspecified) is 11.7%. The same measure for `COc1ccc(N2CCN(CCNC(=O)c3nnc(Cc4c(F)cccc4Cl)o3)CC2)cc1`: -8.42%; for `CN(CC(=O)NC1CCCC1)S(=O)(=O)c1cnc[nH]1`: -3.15%. On to `Cc1ccc(S(=O)(=O)N2CCN(C(=O)N3CCOCC3)CC2)c(C)c1`, for which the inhibition was -7.82%. The figure for `O=C(c1ccc(Br)o1)N1CCN(CCOc2ccccc2)CC1` is 5.93%; for `COC(=O)c1ccc(S(=O)(=O)N2CCC(c3nc4ccccc4o3)CC2)cc1` it is -25.7%; for `CCCCn1c(N)c(N(CCOC)C(=O)c2cccc(OCc3ccccc3)c2)c(=O)[nH]c1=O` it is 0.864%. For `Cc1ccc2nc(N3C(=O)C(O)=C(C(=O)c4ccco4)C3c3cccc(O)c3)sc2c1` (stereo unspecified), the inhibition was 9.5%. As to `COC(=O)[C@@H](Cc1ccccc1)NC(=O)NCCc1ccccc1`, the inhibition is -5.88%. Consider `Oc1ccc(/C=N/N(Cc2ccccc2)c2ccccc2)cc1`, for which the inhibition was 8.85%. The figure for `CCOc1ccc(NCCC(=O)c2ccc3c(c2)OCO3)cc1` is 4.39%. The same measure for `NC[C@H](Cc1ccccc1)NCCc1cc(C(F)(F)F)cc(C(F)(F)F)c1`: 60.8% (active); for `COc1ccc(-c2nc3cc(C)ccn3c2NC2CCCCC2)cc1SC1CCCCC1`: 48.4% (active).

For `CN1CCC(CN)(N2CCN(c3ccccc3)CC2)CC1`, the inhibition was 6.96%. As for `COC1=C(N2CCOCC2)C(=O)c2ccccc2C1=O`, the inhibition is 65.8% (active).

Turning to `COc1ccc(S(=O)(=O)N2CCCCC2)cc1NC(=O)C1CC(=O)N(c2ccc3c(c2)OCCO3)C1` (stereo unspecified), the inhibition is 18.5%. Take `COCCC(=O)Nc1ccc2c(c1)CN(C(=O)CCOC)CC2`: the inhibition is -12.8%.

As for `Cc1ccc(S(=O)(=O)N2CCN(c3ccccc3)CC2)cc1C`, the inhibition was 14.9%.

As to `NC(=O)c1ccc(-c2csnn2)cc1`, the inhibition was -3.94%. For `CCN(CC(=O)NCc1cccs1)C(=O)c1ccc(OC)c(S(=O)(=O)N2CCOCC2)c1`, the inhibition was 5.14%. The same measure for `C=CCn1c(C(C)NC(=O)CC)nc2ccccc21` (stereo unspecified): -0.828%; for `C#CCOCCOCCOCCNc1nc(N2CCN(C(=O)C([C@@H](C)O)n3cc([C@@H](N)CCCCN)nn3)CC2)nc(N2CCN(C(=O)[C@H](CCCCN)n3cc(CN)nn3)CC2)n1` (stereo partly specified): 42.2% (active); for `CCCNC(=O)OC[C@H]1O[C@H](CCO/N=C/[C@@H](NS(=O)(=O)c2ccc(C)cc2)[C@H](C)/C=C/CC(=O)OC)C=C[C@@H]1Oc1ccc(OC)cc1`: 9.15%. As to `Cc1nn2c(NCCN(C)C)c3c(nc2c1-c1ccccc1)CCC3`, the inhibition was 1.66%. Consider `Cc1ccc(C)c(Cn2cnc3c(oc4ccccc43)c2=O)c1`, for which the inhibition is -9.64%. The figure for `c1ccc2c(CCN3CCNC[C@H]3Cc3cccc4ccccc34)cccc2c1` is 67% (active); for `C#CCOCCOCCOCCNc1nc(N2CCN(C(=O)[C@H](CCCCN)n3cc([C@@H](N)C(C)CC)nn3)CC2)nc(N2CCN(C(=O)[C@H](Cc3ccc(O)cc3)n3cc([C@@H](N)C(C)CC)nn3)CC2)n1` (stereo partly specified) it is -9.37%; for `Cc1nn(Cc2ccccc2)c2c1C(c1ccccc1)C(C#N)=C(N)O2` (stereo unspecified) it is 7.58%.

With `Oc1ccc(N=Cc2sc3ccccc3c2Cl)cc1`, the inhibition is 64.8% (active). The figure for `CC1CC(=O)Nc2ccccc2N1S(=O)(=O)c1cccs1` (stereo unspecified) is -4.75%; for `Cc1nn(C)cc1N1C(=O)c2cccc3c(N)ccc(c23)C1=O` it is 12.4%.

As for `Cc1ccc(C(C)C)cc1OCC(=O)Nc1ccccc1N1CCCC1`, the inhibition is 16.1%. The same measure for `CCc1cc(C(=O)OC)c(NC(=O)CC2Sc3ccc(C(F)(F)F)cc3NC2=O)s1` (stereo unspecified): 22.8%. Regarding `Cc1ccc(NC(=O)CN(C)C(=O)Cn2nnc(-c3ccccc3)n2)cc1`, the inhibition is 8.51%. The figure for `Cc1cc(C)c(NC(=S)N2CCCC2C(=O)O)c(C)c1` (stereo unspecified) is -0.801%; for `Cc1[nH][nH]c(=O)c1C(c1ccc(-c2ccc(Cl)cc2)o1)c1c(C)[nH][nH]c1=O` it is 85.8% (active); for `Oc1cc(O)c2c(c1)OC(c1ccc(O)c(O)c1)C(O)C2` (stereo unspecified) it is -2.63%. The figure for `CC(C)(C)NC(=O)CN(C(=O)c1csnn1)c1ccccc1-c1ccccc1` is -0.459%; for `O=C(COc1ccc(S(=O)(=O)NCCc2ccccc2)cc1)N1CCCC1` it is -10.1%.

For the molecule `CCOC(=O)N1CCC(NC(=O)C(C)n2c3ccccc3c3cnn(C)c(=O)c32)CC1` (stereo unspecified), the inhibition is 44.6% (active). On to `CCSc1sc(CC)cc1C=O`, for which the inhibition was -7.54%.

Regarding `O=C(Cn1nc(CNc2ccc(Cl)cc2)[n+]2c1CCCCC2)c1ccc(Cl)cc1`, the inhibition was 15.2%. The same measure for `COc1ccc(NC(=O)c2cccc3c2C(=O)N(CC2CCCO2)C3)cc1OC` (stereo unspecified): 2.96%. `O=C1CN(C(=O)COC(=O)/C=C/c2ccc(F)cc2)c2ccccc2N1`: the inhibition was 5.3%. `CN(C)CCCN(C(=O)c1ccc(S(=O)(=O)N2CCCc3ccccc32)cc1)c1nc2ccc(F)cc2s1`: the inhibition is 23.6%.

As for `Cc1cnc(NC(=O)c2ccccn2)s1`, the inhibition was -31.2%. As for `CCc1nc(C)ccc1OCC(=O)N(CC)CC`, the inhibition was -18.1%.

Regarding `CCN(CC(=O)NCc1cccs1)C(=O)c1cccc(S(=O)(=O)Nc2ccccc2OC)c1`, the inhibition is 60.2% (active). The same measure for `CC(C)(C)NC(=O)CSC(=Nc1ccccc1F)NC#N`: -0.507%. The same measure for `Cc1ccc(-c2nc(-c3cccnc3)sc2CC(=O)Nc2ccc(C)c(Cl)c2)cc1`: 19%; for `Cc1nn(C)c(C)c1NS(=O)(=O)c1ccc(OC(F)(F)F)cc1`: -0.237%.

Turning to `CCN1C(=NCc2ccc(OC)cc2)N[C@@H](CCc2ccccc2)[C@H](C(=O)NCc2ccc(OC)cc2)[C@H]1C`, the inhibition is 40.4% (active). The figure for `COc1ccc2nc(N3CCN(C(=O)c4ccc([N+](=O)[O-])o4)CC3)sc2c1` is 4.35%.

Take `CCOC(=O)c1ccc(NC(=O)c2c(NCc3ccccc3)[nH]c(=O)[nH]c2=O)cc1`: the inhibition was 3.08%.

Consider `CC(C)Oc1ccc(Cc2n[nH]c(=S)n2Cc2ccccc2)cc1Cl`, for which the inhibition is -15.3%. In the case of `COc1ccc(C2C(C#N)=C(N)Oc3cc(N)ccc32)cc1OC` (stereo unspecified), the inhibition is -6.32%. In the case of `CCOC(=O)C1CCN(C(=O)c2ccccc2N(C)S(=O)(=O)c2ccccc2)CC1`, the inhibition was 2.95%.

On to `Cc1occc1C(=O)N/N=C/c1ccc(-c2cccc([N+](=O)[O-])c2)o1`, for which the inhibition was 10.6%.

Consider `CCOc1ccc(CNC(=O)C2CCCN(c3nnc(C)c4c(C)n(-c5ccccc5)nc34)C2)cc1` (stereo unspecified), for which the inhibition was 23.8%.

Turning to `Cc1cccc(/C(N)=N/OC(=O)c2ccccc2Cl)c1`, the inhibition was 11.3%. The figure for `O=c1nc(N/N=C/c2ccco2)cn[nH]1` is 2.62%. For the molecule `O=C(O)c1ccc(NC(=O)c2ccc(COc3ccc(Cl)cc3)o2)cc1`, the inhibition was 3.81%. The same measure for `COc1cnc(SCc2ccc(Cl)c(Cl)c2)nc1Cl`: 0.38%; for `CC(=O)N=c1ncn(CC(COC(C)=O)OC(C)=O)c2nc[nH]c12` (stereo unspecified): 74.2% (active); for `O=C(CCNS(=O)(=O)c1ccccc1)NCCCc1ccccc1`: 4.81%.

Values taken from PubChem BioAssay AID489030 (Sanford-Burnham Center for Chemical Genomics, 2010).
